Reference: ChEMBL document CHEMBL4346742, “The parmodulin NRD-21 is an allosteric inhibitor of PAR1 Gq signaling with improved anti-inflammatory activity and stability” (Bioorg Med Chem, 2019)
≈ marks a conversion by molar mass, not a printed value. Calls of active or inactive are those of the source. The calls are words filed in the database; no cut-off is given here.

Assays:
[1] = molecular target: T1, Proteinase-activated receptor 1 (Homo sapiens) (UniProt P25116); experiment: Negative allosteric modulation of PAR1 in human EAhy926 cells assessed as reduction in TFLLRN-NH2-induced intracellular calcium mobilization at 10 uM incubated for 15 mins followed by TFLLRN-NH2 addition by Fluo-4-AM dye based fluorescence assay relative to control; assay type: functional, cell-based
T1 sequence (whole entry): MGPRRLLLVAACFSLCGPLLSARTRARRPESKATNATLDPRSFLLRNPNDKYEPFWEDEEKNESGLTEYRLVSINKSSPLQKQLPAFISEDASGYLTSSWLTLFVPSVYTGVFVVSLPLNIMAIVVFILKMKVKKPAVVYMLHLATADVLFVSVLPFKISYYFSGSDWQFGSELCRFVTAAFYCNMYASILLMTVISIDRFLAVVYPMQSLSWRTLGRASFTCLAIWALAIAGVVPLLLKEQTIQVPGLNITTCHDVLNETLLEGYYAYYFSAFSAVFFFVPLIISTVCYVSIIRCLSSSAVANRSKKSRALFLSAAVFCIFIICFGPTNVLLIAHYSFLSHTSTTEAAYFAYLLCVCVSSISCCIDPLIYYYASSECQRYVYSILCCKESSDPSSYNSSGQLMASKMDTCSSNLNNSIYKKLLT
Summary of the method: (§1)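 Adherent EA.hy926 endothelial cells in 96-well format, intracellular Ca2+ mobilization triggered by PAR1 agonist TFLLRN-NH2 at 5 µM; single-point % inhibition at 10 µM (n = 4 wells, SEM); 7-point concentration-response curves, 3 wells per concentration, pIC50 from 4-variable non-linear regression; average IC50 ± SEM over independent assays.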

Platelet = experiment: Antiplatelet activity in human washed platelets assessed as inhibition of SFLLRN-NH2-induced platelet aggregation at 10 uM incubated for 2 mins followed by SFLLRN-NH2 addition and monitored for 5 mins by lumi-aggregometery
[2] = Stability in human microsomes for 1 hr; assay type: ADME, Microsome; conditions: read-out: Stability
Summary of the method: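 Human liver microsomes, % remaining after 1 h.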

[3] = molecular target: Beta-3 adrenergic receptor (Homo sapiens) (UniProt P13945); experiment: Inhibition of beta3 adrenoceptor (unknown origin) at 10 uM by radio ligand binding assay
Beta-3 adrenergic receptor (Homo sapiens), sequence (P13945 whole entry, looked up): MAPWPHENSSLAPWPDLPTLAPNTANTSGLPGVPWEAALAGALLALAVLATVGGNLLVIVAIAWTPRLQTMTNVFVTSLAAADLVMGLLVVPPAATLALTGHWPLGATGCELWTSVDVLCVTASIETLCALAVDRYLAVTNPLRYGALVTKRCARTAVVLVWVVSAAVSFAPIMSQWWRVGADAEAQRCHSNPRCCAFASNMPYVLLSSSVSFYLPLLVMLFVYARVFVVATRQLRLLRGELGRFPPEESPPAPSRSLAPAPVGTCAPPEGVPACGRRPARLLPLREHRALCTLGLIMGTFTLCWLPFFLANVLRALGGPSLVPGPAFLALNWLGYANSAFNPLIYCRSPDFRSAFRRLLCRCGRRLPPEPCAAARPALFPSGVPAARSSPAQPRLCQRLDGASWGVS

[4] = molecular target: T1, Proteinase-activated receptor 1 (Homo sapiens); experiment: Reversible inhibition of PAR1 in human EAhy926 cells assessed as reduction in TFLLRN-NH2-induced intracellular calcium mobilization at 10 uM incubated for 15 mins and washed in buffer followed by TFLLRN-NH2 addition by Fluo-4-AM dye based fluorescence assay relative to control; assay type: functional, cell-based
[5] = molecular target: Translocator protein (Rattus norvegicus) (UniProt P16257); experiment: Inhibition of rat PBR at 10 uM
Translocator protein (Rattus norvegicus), sequence (P16257 whole entry, looked up): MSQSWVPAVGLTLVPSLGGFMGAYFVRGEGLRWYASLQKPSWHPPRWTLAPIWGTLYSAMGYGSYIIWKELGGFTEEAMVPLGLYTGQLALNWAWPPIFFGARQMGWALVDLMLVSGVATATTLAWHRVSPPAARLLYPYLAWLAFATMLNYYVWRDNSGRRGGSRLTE

HUVEC (human) = experiment: Antiinflammatory activity in human HUVEC cells assessed as inhibition of TNFalpha-induced TF expression at 10 uM preincubated for 1 hr followed by TNFalpha addition and measured after 3 hrs by qPCR analysis
[6] = molecular target: Beta-1 adrenergic receptor (Homo sapiens) (UniProt P08588); experiment: Inhibition of beta1 adrenoceptor (unknown origin) at 10 uM by radio ligand binding assay
Beta-1 adrenergic receptor (Homo sapiens), sequence (P08588 whole entry, looked up): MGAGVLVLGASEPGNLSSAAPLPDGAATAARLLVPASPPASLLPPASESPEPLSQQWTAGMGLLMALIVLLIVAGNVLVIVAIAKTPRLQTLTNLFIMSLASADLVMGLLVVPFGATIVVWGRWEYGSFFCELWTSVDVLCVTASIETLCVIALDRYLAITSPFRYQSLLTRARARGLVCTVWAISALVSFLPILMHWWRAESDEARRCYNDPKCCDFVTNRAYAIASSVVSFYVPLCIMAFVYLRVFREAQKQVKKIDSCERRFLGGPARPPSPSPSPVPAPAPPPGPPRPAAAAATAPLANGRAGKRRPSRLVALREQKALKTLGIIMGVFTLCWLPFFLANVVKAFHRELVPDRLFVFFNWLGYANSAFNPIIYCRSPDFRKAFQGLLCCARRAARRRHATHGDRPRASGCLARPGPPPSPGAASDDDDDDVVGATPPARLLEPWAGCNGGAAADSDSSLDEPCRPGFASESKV

[7] = molecular target: T2, Proteinase-activated receptor 1 (Homo sapiens, UniProt P25116); experiment: Negative allosteric modulation of PAR1 in human EAhy926 cells assessed as reduction in TFLLRN-NH2-induced intracellular calcium mobilization incubated for 15 mins followed by TFLLRN-NH2 addition by Fluo-4-AM dye based fluorescence assay; assay type: functional, cell-based; summary of the method: as §1
T2 sequence (P25116 whole entry): T1 sequence (whole entry)

[8] = Stability in human plasma at 10 uM measured at 4 hrs by LC-MS analysis; assay type: ADME, cell-free
Summary of the method: (§2)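 Compound incubated in mouse or human plasma; % parent remaining at 4 h.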

HepG2 = experiment: Cytotoxicity against human HepG2 cells assessed as reduction in cell viability; assay type: cell-based
Summary of the method: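 Human HepG2 cells; cytotoxicity reported as CC50.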

[9] = molecular target: Proteinase-activated receptor 2 (Homo sapiens) (UniProt P55085); experiment: Negative allosteric modulation of PAR2 in human EAhy926 cells assessed as reduction in SLIGKV-NH2-induced intracellular calcium mobilization at 0.316 to 10 uM incubated for 15 mins followed by TFLLRN-NH2 addition by Fluo-4-AM dye based fluorescence assay relative to control; assay type: functional, cell-based
Proteinase-activated receptor 2 (Homo sapiens), sequence (P55085 whole entry): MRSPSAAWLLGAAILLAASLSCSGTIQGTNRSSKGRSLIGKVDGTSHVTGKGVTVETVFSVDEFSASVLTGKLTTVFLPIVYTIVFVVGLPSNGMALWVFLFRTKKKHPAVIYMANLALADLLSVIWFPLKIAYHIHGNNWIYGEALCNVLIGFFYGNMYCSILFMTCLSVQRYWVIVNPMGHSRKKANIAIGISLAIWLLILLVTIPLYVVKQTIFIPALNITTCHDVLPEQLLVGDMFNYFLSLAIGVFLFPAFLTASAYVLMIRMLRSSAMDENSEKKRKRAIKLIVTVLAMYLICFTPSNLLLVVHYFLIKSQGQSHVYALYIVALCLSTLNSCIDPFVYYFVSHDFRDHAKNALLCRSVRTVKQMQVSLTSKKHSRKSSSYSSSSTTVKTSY

[10] = Stability in mouse plasma at 10 uM measured at 4 hrs by LC-MS analysis; assay type: ADME, cell-free; summary of the method: as §2
[11] = Solubility in 2.5% DMSO; assay type: physicochemical
Summary of the method: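 Kinetic aqueous solubility assay with 2.5% DMSO.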

[12] = Stability in human plasma at 20 uM measured at 4 hrs by LC-MS analysis; assay type: ADME, cell-free; summary of the method: as §2
[13] = molecular target: T1, Proteinase-activated receptor 1 (Homo sapiens); experiment: Negative allosteric modulation of PAR1 in human EAhy926 cells assessed as reduction in TFLLRN-NH2-induced intracellular calcium mobilization at 0.0316 to 3.16 uM incubated for 15 mins followed by TFLLRN-NH2 addition by Fluo-4-AM dye based fluorescence assay relative to control
[14] = molecular target: Sodium-dependent noradrenaline transporter (Homo sapiens) (UniProt P23975); experiment: Inhibition of NET receptor (unknown origin) at 10 uM
Sodium-dependent noradrenaline transporter (Homo sapiens), sequence (P23975 whole entry): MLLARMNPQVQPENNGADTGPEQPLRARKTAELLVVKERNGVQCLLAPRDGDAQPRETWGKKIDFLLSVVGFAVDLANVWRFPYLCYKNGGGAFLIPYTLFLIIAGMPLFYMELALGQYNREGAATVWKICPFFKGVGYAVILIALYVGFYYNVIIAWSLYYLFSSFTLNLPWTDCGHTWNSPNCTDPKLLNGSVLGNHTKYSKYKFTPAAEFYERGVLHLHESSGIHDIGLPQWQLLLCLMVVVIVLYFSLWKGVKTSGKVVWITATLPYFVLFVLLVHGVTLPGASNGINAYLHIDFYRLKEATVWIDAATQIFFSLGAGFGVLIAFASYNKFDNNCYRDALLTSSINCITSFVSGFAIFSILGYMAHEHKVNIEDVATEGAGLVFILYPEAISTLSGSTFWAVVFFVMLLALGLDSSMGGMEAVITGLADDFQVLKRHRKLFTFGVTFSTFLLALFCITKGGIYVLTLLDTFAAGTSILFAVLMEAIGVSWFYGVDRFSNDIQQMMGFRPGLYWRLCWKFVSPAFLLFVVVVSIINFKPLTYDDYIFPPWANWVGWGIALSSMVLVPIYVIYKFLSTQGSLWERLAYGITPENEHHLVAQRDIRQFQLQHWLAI

[15] = Stability in mouse plasma at 20 uM measured at 4 hrs by LC-MS analysis; assay type: ADME, cell-free; summary of the method: as §2
[16] = molecular target: T1, Proteinase-activated receptor 1 (Homo sapiens); experiment: Negative allosteric modulation of PAR1 in human EAhy926 cells assessed as reduction in TFLLRN-NH2-induced intracellular calcium mobilization incubated for 15 mins followed by TFLLRN-NH2 addition by Fluo-4-AM dye based fluorescence assay relative to control; assay type: functional, cell-based; summary of the method: as §1
[17] = molecular target: T1, Proteinase-activated receptor 1 (Homo sapiens); experiment: Negative allosteric modulation of PAR1 in human EAhy926 cells assessed as reduction in TFLLRN-NH2-induced intracellular calcium mobilization at 31.6 uM incubated for 15 mins followed by TFLLRN-NH2 addition by Fluo-4-AM dye based fluorescence assay relative to control; assay type: functional, cell-based
[18] = molecular target: T1, Proteinase-activated receptor 1 (Homo sapiens); conditions: 0.316 uM

Structure (SMILES): CCC(=O)Nc1cccc(NC(=O)c2ccccc2Br)c1
- inhibition [1]: 54%

Structure (SMILES): O=C(Nc1cccc(NC(=O)[C@H]2CCCN2)c1)c1ccccc1Br
- inhibition [1]: 63%

Structure (SMILES): CCC(O)C(=O)Nc1cccc(NC(=O)c2ccccc2Br)c1 (stereo not drawn)
- inhibition [1]: 21%

Structure (SMILES): CCCC(=O)Nc1cccc(NC(=O)c2ccccc2Br)c1
- inhibition at 10 µM (Platelet): 100%
- remaining at 1 h [2]: 99%
- inhibition [3]: 32%
- inhibition [4]: Active
- inhibition [5]: 84%
- inhibition (HUVEC (human)): Active
- inhibition [6]: 49%
- IC50 ([7]; read-out: IC50): 0.57 µM
- Stability [8]: 79%
- CC50 (HepG2): > 150 µM
- inhibition [9]: inactive
- Stability [10]: < 1%
- solubility kinetic [11]: 24 µM (≈ 8.67 µg/mL)

Structure (SMILES): O=C(CC(F)(F)F)Nc1cccc(NC(=O)c2ccccc2Br)c1
- inhibition [1]: 88%
- inhibition [4]: Active
- IC50 ([7]; read-out: IC50): 0.38 µM
- inhibition [9]: inactive

Structure (SMILES): CCCCNc1cccc(NC(=O)c2ccccc2Br)c1
- inhibition [1]: 85%
- inhibition [4]: Active
- inhibition [9]: inactive

Structure (SMILES): CC(C)(C)OC(=O)N1CCC[C@H]1C(=O)Nc1cccc(NC(=O)c2ccccc2Br)c1
- inhibition [1]: -8%

Structure (SMILES): CCCNCc1cccc(NC(=O)c2ccccc2Br)c1
- inhibition [1]: 17%

Structure (SMILES): O=C(Nc1cccc(NC(=O)[C@@H]2CCCN2)c1)c1ccccc1Br
- inhibition [1]: 4%

Structure (SMILES): COCCNc1cccc(NC(=O)c2ccccc2Br)c1
- inhibition [1]: 43%

Structure (SMILES): CCCCOc1cccc(NC(=O)c2ccccc2Br)c1
- inhibition [1]: 57%

Structure (SMILES): COCCC(=O)Nc1cccc(NC(=O)c2ccccc2Br)c1
- inhibition [1]: 39%

Structure (SMILES): O=C(Nc1cccc(NC(=O)C2CCOC2)c1)c1ccccc1Br (stereo not drawn)
- inhibition [1]: 44%

Structure (SMILES): COC(=O)Nc1cccc(NC(=O)c2ccccc2Br)c1
- inhibition [1]: 42%

Structure (SMILES): CCC(C)C(=O)Nc1cccc(NC(=O)c2ccccc2Br)c1 (stereo not drawn)
- inhibition [1]: 27%

Structure (SMILES): C#CCCC(=O)Nc1cccc(NC(=O)c2ccccc2Br)c1
- IC50 ([7]; read-out: pIC50 (converted)): > 10 µM

Structure (SMILES): CC(C)[C@H](O)C(=O)Nc1cccc(NC(=O)c2ccccc2Br)c1
- inhibition [1]: 48%

Structure (SMILES): COC(C)C(=O)Nc1cccc(NC(=O)c2ccccc2Br)c1 (stereo not drawn)
- inhibition [1]: 58%

Structure (SMILES): CC(C)[C@@H](O)C(=O)Nc1cccc(NC(=O)c2ccccc2Br)c1
- inhibition [1]: 25%

Structure (SMILES): O=C(Nc1cccc(NC(=O)c2ccccc2Br)c1)c1cnco1
- inhibition at 10 µM (Platelet): 100%
- remaining at 1 h [2]: 99%
- Stability [12]: 97%
- inhibition [1]: 90%
- inhibition [4]: Active
- inhibition [13]: Active
- inhibition [5]: 67%
- inhibition (HUVEC (human)): Active
- IC50 ([7]; read-out: IC50): 0.37 µM
- inhibition [14]: 31%
- Stability [15]: 32%
- CC50 (HepG2): > 150 µM
- inhibition [9]: inactive
- solubility kinetic [11]: 17 µM (≈ 6.57 µg/mL)

Structure (SMILES): CCCCC(=O)Nc1cccc(NC(=O)c2ccccc2Br)c1
- inhibition [1]: 23%

Structure (SMILES): O=C(Nc1cccc(NC(=O)C2CCCC2)c1)c1ccccc1Br
- inhibition [1]: 65%

Structure (SMILES): CCCNC(=O)c1cccc(NC(=O)c2ccccc2Br)c1
- inhibition [16]: 50%
- inhibition [1]: 63%
- IC50 ([7]; read-out: IC50): 0.22 µM

Structure (SMILES): CC(C)CC(=O)Nc1cccc(NC(=O)c2ccccc2Br)c1
- inhibition [1]: 82%

Structure (SMILES): O=C(Nc1cccc(NC(=O)C2CCCO2)c1)c1ccccc1Br (stereo not drawn)
- inhibition [1]: 42%

Structure (SMILES): CC(C)(C)OC(=O)N1CCC[C@@H]1C(=O)Nc1cccc(NC(=O)c2ccccc2Br)c1
- inhibition [1]: 65%

Structure (SMILES): COCC(=O)Nc1cccc(NC(=O)c2ccccc2Br)c1
- inhibition [1]: 38%

Structure (SMILES): COC(=O)CC(=O)Nc1cccc(NC(=O)c2ccccc2Br)c1
- inhibition [1]: 11%

Structure (SMILES): O=C(Nc1cccc(NC(=O)c2ccccc2Br)c1)c1cocn1
- inhibition [1]: 82%
- inhibition [4]: Active
- inhibition [17]: 50%
- IC50 ([7]; read-out: IC50): 0.42 µM
- inhibition [9]: inactive

Structure (SMILES): CN(C)CC(=O)Nc1cccc(NC(=O)c2ccccc2Br)c1
- inhibition [1]: 3%

Structure (SMILES): O=C(O)CC(=O)Nc1cccc(NC(=O)c2ccccc2Br)c1
- inhibition [1]: 37%

Structure (SMILES): NC(=O)CC(=O)Nc1cccc(NC(=O)c2ccccc2Br)c1
- inhibition [1]: 36%

Structure (SMILES): CCOC(=O)Nc1cccc(NC(=O)c2ccccc2Br)c1
- inhibition [1]: 60%

Structure (SMILES): CCOC(=O)N[C@@H]1CC[C@@H]2[C@@H](C1)C[C@H]1C(=O)O[C@H](C)[C@H]1[C@H]2/C=C/c1ccc(-c2cccc(F)c2)cn1
- inhibition [18]: > 75%
- inhibition [4]: inactive
- inhibition [9]: inactive

Structure (SMILES): CCCN(CCC)c1cccc(NC(=O)c2ccccc2Br)c1
- inhibition [1]: 13%

Structure (SMILES): O=C(Nc1cccc(NC(=O)c2ccccc2Br)c1)c1ccco1
- inhibition [1]: 92%
- inhibition [4]: Active
- IC50 ([7]; read-out: IC50): 0.32 µM
- inhibition [9]: inactive

Structure (SMILES): O=C(Nc1cccc(NC(=O)c2ccccc2Br)c1)c1ccccc1
- inhibition [1]: 58%
